According to ChEMBL document CHEMBL4715781, “Exploration of bivalent ligands targeting putative mu opioid receptor and chemokine receptor CCR5 dimerization” (Bioorg Med Chem, 2016):
Active and inactive are the calls of the source. The calls are words filed in the database; no cut-off is given here.

Legend:
Mu-type opioid receptor [1] = target: Mu-type opioid receptor (Homo sapiens, UniProt P35372); assay: Antagonist activity at human MOR transfected in CHO cells co-transfected with Gqi5 assessed as inhibition of DAMGO-induced calcium mobilization incubated for 15 mins prior to DAMGO addition and measured for 90 secs by Fluo-4AM dye based fluorescence analysis; format: functional, cell-based
Summary of the method: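 Gqi5-transfected hMOR-CHO cells plated at 20,000/well and used 48 h after transfection. Loaded 30 min with Fluo-4 AM/probenecid in HBSS:HEPES, then ligands added for 15 min. IC50 from non-linear regression of peak heights. Three repeats.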

Mu-type opioid receptor [2] = target: Mu-type opioid receptor (Mus musculus, UniProt P42866); assay: Displacement of [3H]NLX from mouse MOR expressed in CHO cell membrane incubated for 90 mins by liquid scintillation spectrophotometry; format: cell membranes
Summary of the method: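 mMOR-CHO membranes incubated 90 min at 30 °C with 2 nM [3H]naloxone and varying unlabeled ligand. Bound ligand collected by rapid GF-B filtration with 3 ice-cold Tris washes and counted by scintillation (45% efficiency). Competitor IC50 used to derive Ki. At least three independent experiments.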

[3] = target: T1, C-C chemokine receptor type 5 (Homo sapiens, UniProt P51681); assay: Antagonist activity at CCR5 receptor in human MOLT4 cells transfected with Gqi5 assessed as inhibition of RANTES-induced calcium mobilization incubated for 15 mins prior to RANTES addition and measured for 120 secs by Fluo-4AM dye based fluorescence analysis; format: functional, cell-based, MOLT-4
Summary of the method: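 CCR5-MOLT-4 cells transfected with Gqi5, assayed 48 h later at 25,000 cells/well. Fluo-4 AM/probenecid loading for 45 min, then ligands for 15 min. IC50 from non-linear regression of peak heights. Three repeats.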
Target sequence in this assay (P51681 whole entry): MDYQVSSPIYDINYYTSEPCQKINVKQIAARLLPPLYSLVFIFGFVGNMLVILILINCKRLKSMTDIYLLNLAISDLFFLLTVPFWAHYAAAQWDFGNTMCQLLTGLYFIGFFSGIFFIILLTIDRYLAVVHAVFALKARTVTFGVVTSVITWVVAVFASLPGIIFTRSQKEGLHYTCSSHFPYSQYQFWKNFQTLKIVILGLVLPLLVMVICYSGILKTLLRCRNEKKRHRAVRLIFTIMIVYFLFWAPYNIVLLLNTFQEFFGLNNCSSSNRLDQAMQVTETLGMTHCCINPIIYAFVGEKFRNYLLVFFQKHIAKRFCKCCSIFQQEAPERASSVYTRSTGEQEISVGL

[4] = target: T1, C-C chemokine receptor type 5; assay: Agonist activity at CCR5 receptor in human MOLT4 cells transfected with Gqi5 assessed as calcium mobilization incubated for 15 mins by Fluo-4AM dye based fluorescence analysis; format: functional, cell-based; details: MOLT-4
Summary of the method: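 CCR5-MOLT-4 cells transfected with Gqi5, tested 48 h post-transfection at 25,000 cells/well in 50:1 HBSS:HEPES buffer. Fluo-4 AM with probenecid loaded for 45 min, then varying ligand concentrations added for 15 min. Fluorescence at 494/516 nm read for 120 s, with buffer alone added at 16 s in place of RANTES. Peak height taken as agonism read-out.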
Target sequence in this assay (P51681 whole entry, looked up): as the sequence (P51681 whole entry) above

[5] = target: C-C chemokine receptor type 5 (Macaca mulatta, UniProt P61813); assay: Displacement of [125I]MIP-1alpha from CCR5 receptor in rhesus monkey membrane incubated for 120 mins by liquid scintillation counting analysis; format: cell membranes, Cell membrane
CHO [6] = assay: Antagonist activity at CCR5 receptor in CHO cells co-expressing hMOR, CD4 and luciferase reporter assessed as inhibition of CD4-gp120 complex interaction with receptor dimer by measuring inhibition of cell-cell fusion process at 100 nM measured after co-incubation of CHO cells with HEK293 cells …; format: cell-based; details: Cricetulus griseus, filed as antagonist, time 18.0 hrs
[7] = tested on: Human immunodeficiency virus 1; assay: Antiviral activity against HIV-1 BAL infected in human macrophages assessed as reduction in p24 production at 500 nM treated for 1 hr prior to viral infection and measured after 5 days by ELISA; format: functional, organism-based; details: Macrophage, time 5.0 day
Summary of the method: (§1)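 PBMCs were Ficoll-isolated from leukopak blood and grown in RPMI-1640 with 10% FBS; macrophages came from PBMCs given M-CSF 100 ng/mL for 6 days. Cells at 1 × 10^5/mL were stimulated with IL-2 (100 ng/mL) and PHA (5 µg/mL) for 48 h, then polybrene (2 µg/mL) for 30 min. Compound was added 1 h before R5 HIV-1 BaL (p24 1000 pg/mL). Supernatant and RIPA-lysate p24 were measured by ELISA at day 5.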

CHO [8] = assay: Antagonist activity at CCR5 receptor in CHO cells co-expressing hMOR, CD4 and luciferase reporter assessed as inhibition of CD4-gp120 complex interaction with receptor dimer by measuring inhibition of cell-cell fusion process at 100 nM measured after co-incubation of CHO cells with HEK293 cells …; format: cell-based; details: Cricetulus griseus, filed as antagonist, time 18.0 hrs; remark: listed apart in the source
[9] = tested on: Human immunodeficiency virus 1; assay: Antiviral activity against HIV-1 BAL infected in human PBMC assessed as reduction in p24 production at 500 nM treated for 1 hr prior to viral infection and measured after 5 days by ELISA; format: functional, organism-based; details: time 5.0 day; summary of the method: as §1
[10] = tested on: Human immunodeficiency virus 1; assay: Antiviral activity against HIV-1 SF162 infected in human astrocytes assessed as reduction in viral invasion by measuring decrease in Tat protein expression at 100 nM treated prior to viral infection and measured after 18 hrs by luciferase based assay; format: functional, organism-based; details: Astrocyte
Summary of the method: (§2)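 Primary human astrocytes in 24-well plates transfected with pBlue3'LTR-luc. […] Uninfected cells served as negative control. After about 18–20 h, cells were PBS-rinsed and lysed, and Tat-driven luciferase was measured.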

[11] = tested on: Human immunodeficiency virus 1; assay: Antiviral activity against HIV-1 SF162 infected in human astrocytes assessed as reduction in viral invasion by measuring decrease in Tat protein expression at 100 nM co-treated with morphine prior to viral infection and measured after 18 hrs by luciferase based assay; format: functional, organism-based; details: Astrocyte; summary of the method: as §2
[12] = tested on: Human immunodeficiency virus 1; assay: Antiviral activity against HIV-1 BAL infected in human astrocytes assessed as reduction in p24 production at 10 to 1000 nM treated for 1 hr prior to viral infection and measured after 5 days by ELISA; format: functional, organism-based; details: Astrocyte, dose 10-1000 nM, time 5.0 day
Summary of the method: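 Primary human astrocytes plated at 1 × 10^5 cells/mL and stimulated 48 h with IL-2 (100 ng/mL) and PHA (5 µg/mL). Polybrene for 30 min, then compound at 10, 100, 1000 nM for 1 h before infection with HIV-1 BaL (p24 1000 pg/mL). p24 ELISA on supernatants and lysates at day 5.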

[13] = tested on: Human immunodeficiency virus 1; assay: Antiviral activity against HIV-1 BAL infected in human PBMC assessed as reduction in p24 production at 1 uM treated for 1 hr prior to viral infection and measured after 5 days by ELISA; format: functional, organism-based; details: time 5.0 day
Summary of the method: (§3)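 Ficoll-isolated human PBMCs plated at 1 × 10^5 cells/mL and stimulated 48 h with IL-2 (100 ng/mL) and PHA (5 µg/mL). Then polybrene (2 µg/mL) for 30 min, compound at 10, 100 or 1000 nM for 1 h, and infection with R5-tropic HIV-1 BaL (p24 1000 pg/mL). Supernatant and RIPA lysate p24 measured by ELISA at day 5. Dunnett's test against infection alone.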

[14] = tested on: Human immunodeficiency virus 1; assay: Antiviral activity against HIV-1 BAL infected in human macrophages assessed as reduction in p24 production at 1 uM treated for 1 hr prior to viral infection and measured after 5 days by ELISA; format: functional, organism-based; details: Macrophage, time 5.0 day
Summary of the method: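 Macrophages derived from PBMCs with M-CSF (100 ng/mL) for 6 days, plated at 1 × 10^5 cells/mL and stimulated 48 h with IL-2/PHA. Polybrene for 30 min, compound (10–1000 nM) for 1 h before HIV-1 BaL (p24 1000 pg/mL). p24 in supernatant and lysate measured by ELISA 5 days post-infection. ANOVA with Dunnett's test.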

CHO [15] = assay: Binding affinity to CCR5-hMOR heterodimer in CHO cells co-expressing CD4 and luciferase reporter assessed as inhibition of CD4-gp120 complex interaction with receptor dimer by measuring inhibition of cell-cell fusion process at 3000 nM measured after co-incubation of CHO cells with HEK293 cells …; format: cell-based; details: time 18.0 hrs
[16] = tested on: Human immunodeficiency virus 1; assay: Antiviral activity against HIV-1 BAL infected in human PBMC assessed as reduction in p24 production at 10 to 1000 nM treated for 1 hr prior to viral infection and measured after 5 days by ELISA; format: functional, organism-based; details: dose 10-1000 nM, time 5.0 day; summary of the method: as §3
CHO [17] = assay: Binding affinity to CCR5-hMOR heterodimer in CHO cells co-expressing CD4 and luciferase reporter assessed as inhibition of CD4-gp120 complex interaction with receptor dimer by measuring inhibition of cell-cell fusion process at 3000 nM measured after co-incubation of CHO cells with HEK293 cells …; format: cell-based; details: time 18.0 hrs; remark: listed apart in the source
[18] = tested on: Human immunodeficiency virus 1; assay: Antiviral activity against HIV-1 SF162 infected in human astrocytes assessed as reduction in viral invasion by measuring decrease in Tat protein expression at 100 nM treated prior to viral infection and measured after 18 hrs by luciferase based assay relative to maraviroc in presence of morphine; format: functional, Astrocyte
Summary of the method: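 Primary human astrocytes carried the transfected pBlue3'LTR-luc reporter. […] Uninfected cells served as negative control. Lysates were taken about 18–20 h later after PBS rinses, and Tat expression was quantified by luciferase luminescence.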

[19] = tested on: Human immunodeficiency virus 1; assay: Antiviral activity against HIV-1 SF162 infected in human astrocytes assessed as reduction in viral invasion by measuring decrease in Tat protein expression at 100 nM treated prior to viral infection and measured after 18 hrs by luciferase based assay relative to maraviroc; format: functional, Astrocyte
Summary of the method: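 Primary human astrocytes in 24-well plates were transfected with the LTR-luciferase reporter pBlue3'LTR-luc. […] Uninfected cells served as negative control. After about 18–20 h, cells were PBS-rinsed and lysed, and luciferase activity was read as Tat expression.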

Chain of Mu-type opioid receptor (Homo sapiens, UniProt P35372) (P35372 whole entry): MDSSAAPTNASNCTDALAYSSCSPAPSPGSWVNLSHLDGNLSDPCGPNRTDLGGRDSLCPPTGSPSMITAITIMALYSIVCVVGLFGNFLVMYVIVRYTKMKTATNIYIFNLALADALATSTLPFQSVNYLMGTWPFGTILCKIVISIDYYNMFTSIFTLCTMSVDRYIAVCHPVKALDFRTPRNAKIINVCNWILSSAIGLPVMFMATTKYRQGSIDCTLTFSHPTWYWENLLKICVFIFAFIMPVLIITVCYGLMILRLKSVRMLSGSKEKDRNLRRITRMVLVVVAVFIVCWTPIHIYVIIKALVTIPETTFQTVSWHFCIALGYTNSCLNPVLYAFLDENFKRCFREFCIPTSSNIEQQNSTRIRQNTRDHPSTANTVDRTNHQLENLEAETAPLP
Chain of Mu-type opioid receptor (Mus musculus, UniProt P42866) (P42866 whole entry): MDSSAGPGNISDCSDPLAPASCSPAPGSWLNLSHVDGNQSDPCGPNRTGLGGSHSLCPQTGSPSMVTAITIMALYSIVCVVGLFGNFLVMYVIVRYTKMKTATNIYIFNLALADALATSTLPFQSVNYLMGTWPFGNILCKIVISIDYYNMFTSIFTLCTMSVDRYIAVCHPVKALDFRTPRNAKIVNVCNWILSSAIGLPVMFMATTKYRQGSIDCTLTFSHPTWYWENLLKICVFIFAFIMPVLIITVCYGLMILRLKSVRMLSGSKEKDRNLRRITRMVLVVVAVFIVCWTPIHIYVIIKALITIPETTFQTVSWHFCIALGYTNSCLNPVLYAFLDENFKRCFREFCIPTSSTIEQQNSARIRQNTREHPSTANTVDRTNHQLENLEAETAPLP

Structure (SMILES) | IC50 (Mu-type opioid receptor [1]) | Ki (Mu-type opioid receptor [2]) | IC50 [3] | Activity [4] | further results
CNC(=O)COCC(=O)NCCCCCCCCCNC(=O)COCC(=O)N[C@@H]1CC[C@@]2(O)[C@H]3Cc4ccc(O)c5c4[C@@]2(CCN3CC2CC2)[C@H]1O5 | 41.4 nM | 1.11 nM |  |  | 
CNC(=O)COCC(=O)NCCCCCCCNC(=O)COCC(=O)Nc1ccc([C@H](CCN2[C@@H]3CC[C@H]2C[C@@H](n2c(C)nnc2C(C)C)C3)NC(=O)C2CCC(F)(F)CC2)cc1 |  |  | 622 nM | inactive | Ki [5]: 151 nM
Cc1nnc(C(C)C)n1[C@H]1C[C@H]2CC[C@@H](C1)N2CC[C@H](NC(=O)C1CCC(F)(F)CC1)c1ccccc1 |  |  |  |  | Activity (CHO [6]): Active; Activity [7]: Active; Activity (CHO [8]): Active; Activity [9]: Active; Activity [10]: Active; Activity [11]: inactive
Cc1nnc(C(C)C)n1[C@H]1C[C@H]2CC[C@@H](C1)N2CC[C@H](NC(=O)C1CCC(F)(F)CC1)c1ccc(NC(=O)COCC(=O)NCCCCCCCCCNC(=O)COCC(=O)N[C@@H]2CC[C@@]3(O)[C@H]4Cc5ccc(O)c6c5[C@@]3(CCN4CC3CC3)[C@H]2O6)cc1 | 21.9 nM | 6.49 nM | 543 nM | inactive | Activity [12]: Active; Activity [13]: Active; Activity [14]: Active
CNC(=O)COCC(=O)NCCCCCNC(=O)COCC(=O)N[C@@H]1CC[C@@]2(O)[C@H]3Cc4ccc(O)c5c4[C@@]2(CCN3CC2CC2)[C@H]1O5 | 92.1 nM | 0.78 nM |  |  | 
CNC(=O)COCC(=O)NCCCCCCCNC(=O)COCC(=O)Nc1cccc([C@H](CCN2[C@@H]3CC[C@H]2C[C@@H](n2c(C)nnc2C(C)C)C3)NC(=O)C2CCC(F)(F)CC2)c1 |  |  | 129 nM | inactive | 
CNC(=O)COCC(=O)NCCCCCNC(=O)COCC(=O)Nc1ccc([C@H](CCN2[C@@H]3CC[C@H]2C[C@@H](n2c(C)nnc2C(C)C)C3)NC(=O)C2CCC(F)(F)CC2)cc1 |  |  | 948 nM | inactive | 
Cc1nnc(C(C)C)n1[C@H]1C[C@H]2CC[C@@H](C1)N2CC[C@H](NC(=O)C1CCC(F)(F)CC1)c1ccc(NC(=O)COCC(=O)NCCCCCCCNC(=O)COCC(=O)N[C@@H]2CC[C@@]3(O)[C@H]4Cc5ccc(O)c6c5[C@@]3(CCN4CC3CC3)[C@H]2O6)cc1 | 40 nM | 3.24 nM | 126 nM | inactive | Activity [12]: Active; Activity (CHO [15]): Active; Activity [16]: Active; Activity (CHO [17]): Active; fold change (FC) [18]: 7; Activity [10]: Active; fold change (FC) [19]: 3.3; Activity [11]: Active; Ki [5]: 239 nM; Activity [14]: Active
CNC(=O)COCC(=O)NCCCCCCCCCNC(=O)COCC(=O)Nc1ccc([C@H](CCN2[C@@H]3CC[C@H]2C[C@@H](n2c(C)nnc2C(C)C)C3)NC(=O)C2CCC(F)(F)CC2)cc1 |  |  | 392 nM | inactive | 
CNC(=O)COCC(=O)NCCCCCCCNC(=O)COCC(=O)N[C@@H]1CC[C@@]2(O)[C@H]3Cc4ccc(O)c5c4[C@@]2(CCN3CC2CC2)[C@H]1O5 |  | 9.2 nM |  |  | 
Cc1nnc(C(C)C)n1[C@H]1C[C@H]2CC[C@@H](C1)N2CC[C@H](NC(=O)C1CCC(F)(F)CC1)c1cccc(NC(=O)COCC(=O)NCCCCCCCNC(=O)COCC(=O)N[C@@H]2CC[C@@]3(O)[C@H]4Cc5ccc(O)c6c5[C@@]3(CCN4CC3CC3)[C@H]2O6)c1 | 17.1 nM | 10 nM | 1340 nM | inactive | 
Cc1nnc(C(C)C)n1[C@H]1C[C@H]2CC[C@@H](C1)N2CC[C@H](NC(=O)C1CCC(F)(F)CC1)c1ccc(NC(=O)COCC(=O)NCCCCCNC(=O)COCC(=O)N[C@@H]2CC[C@@]3(O)[C@H]4Cc5ccc(O)c6c5[C@@]3(CCN4CC3CC3)[C@H]2O6)cc1 | 21.8 nM | 3.8 nM | 2410 nM | inactive | Activity [12]: Active; Activity [16]: inactive; Activity [14]: inactive
